# Test results: ChEMBL document CHEMBL2150957, “Substrate-Selective Inhibition of Cyclooxygenase-2: Development and Evaluation of Achiral Profen Probes” (ACS Med Chem Lett, 2012)
# Columns and labels:
# [1] = target: T1, Prostaglandin G/H synthase 2 (Mus musculus) (UniProt Q05769); test: Inhibition of mouse COX2-mediated 2-arachidonoylglycerol oxygenation at 10 uM preincubated for 3 mins before 2-arachidonoylglycerol addition measured after 30 seconds relative to control
# T1 sequence (whole entry): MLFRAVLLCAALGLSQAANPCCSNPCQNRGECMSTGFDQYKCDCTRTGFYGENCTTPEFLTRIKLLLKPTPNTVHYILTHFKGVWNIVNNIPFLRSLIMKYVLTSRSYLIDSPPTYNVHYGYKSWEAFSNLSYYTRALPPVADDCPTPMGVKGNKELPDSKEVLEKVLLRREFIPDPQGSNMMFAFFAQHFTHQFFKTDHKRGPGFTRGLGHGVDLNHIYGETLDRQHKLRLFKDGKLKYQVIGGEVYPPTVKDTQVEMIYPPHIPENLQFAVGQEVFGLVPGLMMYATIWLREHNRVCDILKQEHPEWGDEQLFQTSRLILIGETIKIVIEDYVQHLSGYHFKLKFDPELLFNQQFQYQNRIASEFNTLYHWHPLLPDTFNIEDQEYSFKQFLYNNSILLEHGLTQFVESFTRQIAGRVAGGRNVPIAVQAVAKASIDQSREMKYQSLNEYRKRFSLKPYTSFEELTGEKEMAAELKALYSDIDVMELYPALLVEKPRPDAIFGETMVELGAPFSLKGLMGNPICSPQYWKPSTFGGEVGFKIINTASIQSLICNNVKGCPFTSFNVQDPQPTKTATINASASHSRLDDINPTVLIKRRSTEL
# Outline: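 Purified murine COX-2 (40 nM) preincubated 3 min with inhibitor in DMSO, with a solvent control. 2-AG (5 μM) then added and reacted 30 s at 37 °C. Value is the maximum inhibition at 10 μM inhibitor. Mean ± standard deviation, n = 6.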
# [2] = target: T1, Prostaglandin G/H synthase 2 (Mus musculus); test: Inhibition of mouse COX2-mediated arachidonic acid oxygenation at 10 uM preincubated for 3 mins before […] measured after 30 seconds
# Outline: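 Purified murine COX-2 (40 nM) preincubated 3 min with inhibitor (10 μM) in DMSO, with a solvent control. Arachidonic acid (5 μM) then added and reacted 30 s at 37 °C. Percent inhibition of AA oxygenation. Mean ± standard deviation, n = 6.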
# [3] = target: T1, Prostaglandin G/H synthase 2 (Mus musculus); test: Inhibition of COX2-mediated arachidonic acid oxygenation in LPS/IFN-gamma-stimulated mouse RAW264.7 cells assessed as AA to PGE2/PGD2 conversion at 25 uM treated 2 hrs after LPS/IFN-gamma stimulation measured after 6 hrs; assay type: cell-based
# Outline: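 RAW 264.7 macrophages stimulated with lipopolysaccharide and interferon γ to generate endogenous AA and 2-AG. Inhibitor added to the medium at varying doses 2 h after stimulation. Medium collected 6 h after stimulation; prostaglandin levels quantified by LC-MS-MS.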
# [4] = Plasma concentration in C57BL/6 mouse at 10 mg/kg, ip after 1 hr; assay type: ADME, organism-based; parameters: dose 10 mg/kg, route intraperitoneal
# Outline: (§1)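 Single i.p. injection in C57BL/6 mice. Blood sampled at 1, 2 and 4 h after dosing and plasma compound concentration measured. n = 3 at 1 h, 2 at 2 h, 3 at 4 h.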
# [5] = Plasma concentration in C57BL/6 mouse at 10 mg/kg, ip after 4 hrs; assay type: ADME, organism-based; parameters: dose 10 mg/kg, route intraperitoneal; outline: as §1
# Plasma = test: Metabolic stability of the compound in C57BL/6 mouse plasma assessed as parent compound level at 10 mg/kg, ip after 16 hrs; assay type: ADME, organism-based; parameters: dose 10 mg/kg, route intraperitoneal; conditions: in vivo
# Outline: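 Blood collected at 72 h, i.e. 16 h after the last injection. Plasma analysed for the dosed compound and, where applicable, its stereoinversion product (S)-flurbiprofen.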
# [6] = Plasma concentration in C57BL/6 mouse at 10 mg/kg, ip after 2 hrs; assay type: ADME, organism-based; parameters: dose 10 mg/kg, route intraperitoneal; outline: as §1
Compound,Imax [1],inhibition [2],further results
O=C(c1ccccc1)c1cccc(C2(C(=O)O)CC2)c1,75%,10%,–
O=C(O)Cc1cccc(Oc2ccccc2)c1,68%,24%,–
COc1ccc2cc(CC(=O)O)ccc2c1,–,16%,–
O=C(O)Cc1cccc(C(=O)c2ccccc2)c1,–,10%,–
CC(C)(C(=O)O)c1ccc(-c2ccccc2)c(F)c1,–,5%,inhibition [3]: 40%
COc1ccc2cc(C3(C(=O)O)CC3)ccc2c1,77%,6%,–
O=C(O)C1(c2ccc(-c3ccccc3)c(F)c2)CC1,87%,0%,inhibition [3]: 55%
CC(C)(C(=O)O)c1cccc(Oc2ccccc2)c1,65%,17%,–
O=C(O)C1(c2cccc(Oc3ccccc3)c2)CC1,–,15%,–
O=C(O)Cc1ccc(-c2ccccc2)c(F)c1 [DESMETHYLFLURBIPROFEN],–,7%,concentration at 1 h [4]: 68 µM; concentration at 4 h [5]: 6 µM; Stability (Plasma): Unstable; concentration at 2 h [6]: 50 µM
CC(C)Cc1ccc(C2(C(=O)O)CC2)cc1,45%,10%,–
CC(C)(C(=O)O)c1cccc(C(=O)c2ccccc2)c1,–,32%,–
CC(C)Cc1ccc(C(C)(C)C(=O)O)cc1,5%,5%,–
CC(C)Cc1ccc(CC(=O)O)cc1,–,14%,–
COc1ccc2cc(C(C)(C)C(=O)O)ccc2c1,12%,7%,–
